Assay results published in ChEMBL document CHEMBL1152230, “Synthesis of (3,4-dimethoxyphenoxy)alkylamino acetamides as orexin-2 receptor antagonists” (Bioorg Med Chem Lett, 2008).
The source made the active and inactive calls. The calls are words filed in the database; no cut-off is given here.

What was measured:
Orexin receptor type 2 = biological target: T1, Orexin receptor type 2 (Homo sapiens, UniProt O43614); assay: Antagonist activity at human OX2 receptor expressed in HEK293 cells assessed as inhibition of human orexin-A-stimulated calcium release by FLIPR assay; type: functional, cell-based
T1 sequence (O43614 whole entry): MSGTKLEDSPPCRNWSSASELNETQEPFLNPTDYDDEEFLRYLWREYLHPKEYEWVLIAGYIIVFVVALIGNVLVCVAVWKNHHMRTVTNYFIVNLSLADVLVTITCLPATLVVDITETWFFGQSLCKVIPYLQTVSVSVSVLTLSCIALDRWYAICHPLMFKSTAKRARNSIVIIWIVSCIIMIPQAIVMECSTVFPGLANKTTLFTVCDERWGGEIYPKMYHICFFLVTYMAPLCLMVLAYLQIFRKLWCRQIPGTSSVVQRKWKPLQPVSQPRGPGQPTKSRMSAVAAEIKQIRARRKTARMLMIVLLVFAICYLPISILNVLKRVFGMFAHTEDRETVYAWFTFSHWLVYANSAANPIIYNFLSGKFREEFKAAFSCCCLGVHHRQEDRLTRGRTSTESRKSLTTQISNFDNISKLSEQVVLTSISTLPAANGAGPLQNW
Summary of the method: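 HEK293/OX2-R cells, 20,000/well, were grown 24 h at 37 °C. They were loaded with Calcium 3 no-wash dye in HBSS/20 mM HEPES pH 7.5/BSA with 2.5 mM probenecid final, for 30 min at 37 °C, then 30-90 min at room temperature. FLIPR fluorescence was read for 125 s.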

[1] = biological target: T2, Orexin receptor type 2 (Homo sapiens) (UniProt O43614); assay: Agonist activity at human OX2 receptor expressed in HEK293 cells assessed as effect on human orexin-A-stimulated calcium release by FLIPR assay; type: functional, cell-based
T2 sequence (whole entry): T1 sequence (O43614 whole entry)

IC50 (Orexin receptor type 2; read-out: IC50)	IC50 (Orexin receptor type 2; read-out: pIC50 (converted))	Activity [1]	SMILES
< 30 nM	19.5 nM	inactive	COc1ccc(OCCN(CC(=O)NCc2ccccc2)Cc2ccc(F)cc2)cc1OC
–	107 nM	inactive	COc1ccc(OCCCN(CC(=O)NCc2ccccc2)Cc2ccc(F)c(F)c2)cc1OC
–	81.3 nM	inactive	COc1ccc(OCCN(CC(=O)NCc2ccccc2Cl)Cc2ccc(F)c(F)c2)cc1OC
< 30 nM	18.6 nM	inactive	COc1ccc(OCCN(CC(=O)NCc2ccccc2)Cc2ccc(F)c(F)c2)cc1OC
–	132 nM	inactive	COc1ccc(OCCCN(CC(=O)NCc2ccccc2)Cc2cccs2)cc1OC
< 30 nM	25.1 nM	inactive	COc1ccc(OCCN(CC(=O)NCc2ccccc2)Cc2ccccc2)cc1OC
–	138 nM	inactive	COc1ccc(OCCN(CC(=O)NCc2ccccc2Cl)Cc2ccc(F)cc2)cc1OC
–	302 nM	inactive	COc1ccc(OCCN(CC(=O)NCC(C)C)Cc2ccccc2)cc1OC
–	229 nM	inactive	COc1ccc(OCCN(CC(=O)NCC(C)C)Cc2ccc(F)c(F)c2)cc1OC
–	324 nM	inactive	COc1ccc(OCCN(CC(=O)NCC(C)C)Cc2cccs2)cc1OC
–	51.3 nM	inactive	COc1ccc(OCCCN(CC(=O)NCc2ccccc2)Cc2ccccc2)cc1OC
–	110 nM	inactive	COc1ccc(OCCN(CC(=O)NCc2ccccc2)Cc2cccs2)cc1OC
–	195 nM	inactive	COc1ccc(OCCN(CC(=O)NCc2ccccc2Cl)Cc2cccs2)cc1OC
–	151 nM	inactive	COc1ccc(OCCN(CC(=O)NCc2ccccc2Cl)Cc2ccccc2)cc1OC
–	562 nM	inactive	COc1ccc(OCCN(CC(=O)NCC(C)C)Cc2ccc(F)cc2)cc1OC
